This is an account of results in ChEMBL document CHEMBL4354873, “Rationally Designed Small-Molecule Inhibitors Targeting an Unconventional Pocket on the TLR8 Protein-Protein Interface” (J Med Chem, 2020).

In general, IC50 refers to the point on the concentration scale where inhibition reaches its midpoint.

Active and inactive are the calls of the source. The calls are words filed in the database; no cut-off is given here.

The target in one data set is T1, Toll-like receptor 8 (Homo sapiens, UniProt Q9NR97).
T1 sequence (Q9NR97 whole entry): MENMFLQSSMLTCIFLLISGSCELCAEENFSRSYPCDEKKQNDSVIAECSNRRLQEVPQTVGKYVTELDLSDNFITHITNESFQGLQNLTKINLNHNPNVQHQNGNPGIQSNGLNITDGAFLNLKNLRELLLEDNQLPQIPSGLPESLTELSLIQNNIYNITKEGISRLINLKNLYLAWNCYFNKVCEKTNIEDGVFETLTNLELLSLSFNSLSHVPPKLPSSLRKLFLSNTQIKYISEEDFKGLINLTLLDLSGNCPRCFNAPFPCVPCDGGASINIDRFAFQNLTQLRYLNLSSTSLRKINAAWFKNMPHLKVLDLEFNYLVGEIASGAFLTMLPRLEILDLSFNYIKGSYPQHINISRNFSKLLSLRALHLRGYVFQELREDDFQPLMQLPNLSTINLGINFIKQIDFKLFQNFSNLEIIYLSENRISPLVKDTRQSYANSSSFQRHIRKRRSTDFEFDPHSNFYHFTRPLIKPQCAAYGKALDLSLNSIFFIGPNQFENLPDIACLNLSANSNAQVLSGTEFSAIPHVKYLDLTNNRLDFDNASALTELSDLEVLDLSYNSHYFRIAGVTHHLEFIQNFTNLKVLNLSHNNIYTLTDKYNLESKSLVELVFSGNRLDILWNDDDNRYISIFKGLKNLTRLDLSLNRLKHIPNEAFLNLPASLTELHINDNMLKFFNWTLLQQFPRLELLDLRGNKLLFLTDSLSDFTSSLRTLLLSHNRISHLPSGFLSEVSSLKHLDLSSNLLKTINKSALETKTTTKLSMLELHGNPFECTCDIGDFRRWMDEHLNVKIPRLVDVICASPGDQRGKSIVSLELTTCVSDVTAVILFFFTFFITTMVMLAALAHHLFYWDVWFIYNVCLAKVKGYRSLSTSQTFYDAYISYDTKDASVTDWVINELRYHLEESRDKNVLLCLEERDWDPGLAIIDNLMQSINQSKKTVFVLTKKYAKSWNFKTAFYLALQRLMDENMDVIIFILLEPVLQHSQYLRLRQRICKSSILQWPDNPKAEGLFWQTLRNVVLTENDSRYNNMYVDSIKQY
Briefly: Inhibition of human TLR8 expressed in HEK-Blue cells assessed as inhibition of R848-induced NF-kappaB activation measured after 24 hrs by quanti-blue based SEAP reporter gene assay. Format: cell-based.

Data set [1] in a line: Cytotoxicity against HEK-Blue cells expressing human TLR8 assessed as reduction in cell viability measured after 24 hrs by CCK8 assay. Type of data set: cell-based. The procedure, abridged:
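CCK-8 viability: compounds incubated 24 h at 37 °C with HEK-Blue TLR8 cells (4 × 10⁴ cells/well) or PBMCs (3 × 10⁶ cells/mL). CCK-8 was added at 1:10 for up to 2 h, then absorbance read at 450 nm. Values normalized to untreated cells as 100% survival.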
A general note: Formazan colour is commonly taken as a measure of viable cells.

Data set [2] deals with T2, Toll-like receptor 8 (Homo sapiens) (UniProt Q9NR97).
T2 sequence (whole entry): T1 sequence (Q9NR97 whole entry)
Briefly: Inhibition of human TLR8 expressed in HEK-Blue cells assessed as inhibition of R848-induced TNFalpha mRNA level at 1 uM measured after 8 hrs by Trizol reagent based qRT-PCR analysis. Format: cell-based. Summed up:
(§1)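 RT-qPCR: HEK-Blue TLR8 cells seeded at 1 × 10⁶/well and grown 24 h, then switched to serum-free medium. Treated with R848 4 µg/mL ± compound 1 µM for 8 h. Total RNA extracted with TRIzol, reverse transcribed, TNF-α and IL-8 mRNA quantified. Three independent biological replicates, mean ± s.d.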
(In general: In qPCR the cycle at which signal appears reflects the starting amount.)

Data set [3] has as its target T2, Toll-like receptor 8 (Homo sapiens). Briefly: Inhibition of human TLR8 expressed in HEK-Blue cells assessed as inhibition of R848-induced IL-8 mRNA level at 1 uM measured after 8 hrs by Trizol reagent based qRT-PCR analysis. Type of data set: cell-based. Summed up: as §1
Data set [4] has the same target. Briefly: Inhibition of TLR8 in human PBMC assessed as reduction in R848-induced TNFalpha production measured after 24 hrs by ELISA. The procedure, abridged:
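PBMCs from healthy donors isolated by density gradient centrifugation and cultured at once at 3 × 10⁶ cells/mL in RPMI 1640. Cells received R848 and varying compound concentrations for 24 h. Supernatants spun 10 min at 4 °C, frozen at −80 °C, and TNF-α measured by ELISA.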
In general terms: In an ELISA, binding on a coated surface is turned into a signal by an enzyme label.

Regarding `CSc1nnc(CCCO)n1C1CCCCC1`, the IC50 at Toll-like receptor 8 was more than 20 µM. As for `Cc1nc(-c2nnc(SCc3ccccc3)n2-c2cccc(F)c2)cs1`, the Activity result in data set [1] is recorded as “Non-Toxic”. On the same count and under the same terms, then `CSc1nnc(CCCO)n1-c1ccc(Cl)cc1Cl`, with “Non-Toxic”. Regarding `CSc1nnc(CCCO)n1-c1cccnc1`, the IC50 at Toll-like receptor 8 was more than 20 µM. The same measure, in the same setting: then `NC(=O)CSc1nnc(CCCO)n1-c1ccc(Cl)cc1Cl`, with more than 20 µM. As to `Fc1cccc(-n2c(SCc3c(Cl)cccc3Cl)nnc2C2CC2)c1`, the Activity result in data set [1] is recorded as “Non-Toxic”. Regarding `OCCCc1nnc(S)n1-c1ccc(Cl)cc1Cl`, the IC50 on Toll-like receptor 8 is more than 20 µM. In addition, the inhibition entry in data set [2], in data set [3] and in data set [4] was “inactive” in each case.

As to `CSc1nnc(O)n1-c1ccc(Cl)cc1Cl`, on Toll-like receptor 8, the IC50 came to 9 µM. Same read-out and setting: the same measure for `NC(=O)Sc1nnc(CCCO)n1-c1ccc(Cl)cc1Cl`: more than 20 µM.
